Source: ChEMBL document CHEMBL3826882, “Discovery of 1-((2R,4aR,6R,7R,7aR)-2-Isopropoxy-2-oxidodihydro-4H,6H-spiro[furo[3,2-d][1,3,2]dioxaphosphinine-7,2'-oxetan]-6-yl)pyrimidine-2,4(1H,3H)-dione (JNJ-54257099), a 3'-5'-Cyclic Phosphate Ester Prodrug of 2'-Deoxy-2'-Spirooxetane Uridine Triphosphate Useful for HCV Inhibition” (J Med Chem, 2016)
Each block holds one compound with its values, some of them ahead of it.

How the values were obtained:
[1] = test system: Hepatocyte; test: Drug level in rat primary hepatocytes treated with JNJ-54257099 at 2 to 62.5 uM after 24 hrs using radiolabeled compound by LC-MS/MS analysis; assay type: ADME, cell-based
Outline: (§1)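 Study A: primary cultured hepatocytes (mouse, rat, dog, human) incubated with 2 or 62.5 µM 5'-[3H]-labelled prodrug for 4 and 24 h. Cell lysates were analysed for triphosphate. Supernatants were protein-precipitated and profiled by HPLC with radioactivity detection. Cyclic monophosphate was also assessed by LC/MS/MS.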

[2] = test system: Hepatocyte; test: Drug level in human hepatocytes treated with JNJ-54257099 in presence of PDE4 inhibitor rolipram by LC-MS/MS analysis; assay type: ADME, cell-based
[3] = test system: Hepatocyte; test: Drug level in human hepatocytes treated with JNJ-54257099 in presence of CYP2C8 and CYP2C9 inhibitor montelukast by LC-MS/MS analysis; assay type: ADME, cell-based
[4] = Drug level in dog primary hepatocytes treated with JNJ-54257099 at 2 to 62.5 uM after 4 hrs using radiolabeled compound by LC-MS/MS analysis; assay type: ADME, cell-based, Canis lupus familiaris, Hepatocyte; outline: as §1
[5] = test system: Hepatocyte; test: Drug level in human hepatocytes treated with JNJ-54257099 in presence of pan-PDE inhibitor ibudilast by LC-MS/MS analysis; assay type: ADME, cell-based
[6] = test system: Hepatocyte; test: Drug level in mouse primary hepatocyte supernatant treated with JNJ-54257099 at 2 to 62.5 uM after 4 to 24 hrs using radiolabeled compound by HPLC analysis; assay type: ADME, cell-based; settings: hepatocytes; outline: as §1
[7] = test system: Hepatocyte; test: Drug level in human primary hepatocyte supernatant treated with JNJ-54257099 at 2 to 62.5 uM after 4 to 24 hrs using radiolabeled compound by HPLC analysis; assay type: ADME, cell-based; settings: hepatocytes; outline: as §1
[8] = Drug level in dog primary hepatocyte supernatant treated with JNJ-54257099 at 2 to 62.5 uM after 4 to 24 hrs using radiolabeled compound by HPLC analysis; assay type: ADME, cell-based, Canis lupus familiaris; settings: hepatocytes; outline: as §1
[9] = test system: Hepatocyte; test: Drug level in rat primary hepatocyte supernatant treated with JNJ-54257099 at 2 to 62.5 uM after 4 to 24 hrs using radiolabeled compound by HPLC analysis; assay type: ADME, cell-based; settings: hepatocytes; outline: as §1
[10] = Cytotoxicity against human HuH7-CMV-Luc cells assessed as reduction in cell proliferation after 3 days by 5-bromo-2'-deoxyuridine incorporation assay; assay type: cell-based, Huh-7
Outline: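 Huh7 cells at 1,500 cells/well, five serial compound dilutions in triplicate, 3 days of incubation. Proliferation was quantified as BrdU incorporation into DNA by ELISA.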

[11] = molecular target: Cytochrome P450 3A4 (Homo sapiens, UniProt P08684); test: Drug metabolism in baculovirus infected insect cell microsomes expressing human CYP3A4 assessed as CYP3A4-mediated intrinsic clearance per pmol CYP3A4 at 22.7 uM; assay type: ADME; settings: recombinant enzyme
Sequence of Cytochrome P450 3A4 (P08684 whole entry): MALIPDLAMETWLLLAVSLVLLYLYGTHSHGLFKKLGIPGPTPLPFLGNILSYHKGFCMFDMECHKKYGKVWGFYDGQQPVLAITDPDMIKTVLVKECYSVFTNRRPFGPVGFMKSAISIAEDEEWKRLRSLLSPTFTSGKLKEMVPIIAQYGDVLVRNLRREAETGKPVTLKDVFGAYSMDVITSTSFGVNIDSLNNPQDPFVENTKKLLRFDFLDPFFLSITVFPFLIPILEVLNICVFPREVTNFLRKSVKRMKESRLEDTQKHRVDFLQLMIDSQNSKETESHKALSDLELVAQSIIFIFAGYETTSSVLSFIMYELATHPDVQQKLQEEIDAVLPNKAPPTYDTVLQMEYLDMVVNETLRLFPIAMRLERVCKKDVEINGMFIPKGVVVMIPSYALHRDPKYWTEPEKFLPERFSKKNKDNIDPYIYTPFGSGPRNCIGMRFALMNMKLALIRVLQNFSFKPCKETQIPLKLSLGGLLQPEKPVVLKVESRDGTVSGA
Outline: (§2)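 Incubation at 22.7 µM with human CYP3A4 supersomes. Intrinsic clearance (µL/min.pmol P450) and half-life (min) were determined.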

[12] = test system: Hepatitis C virus; test: Antiviral activity against HCV genotype 1b infected in human HuH7 cells assessed as inhibition of viral replication after 3 days by luciferase reporter gene assay; assay type: functional, organism-based, Hepacivirus hominis; settings: Huh-7, 72 h
Outline: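 HCV 1b subgenomic luciferase replicon (Huh7-luc, clone ET, adaptive mutations E1202G, T1280I, K1846T). 2,500 cells were incubated with compound over a 9-point, 1/4 dilution series for 3 days. Replication was read as luciferase activity.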

[13] = molecular target: CYP3A4 (Homo sapiens, UniProt P08684); test: Drug metabolism in baculovirus infected insect cell microsomes expressing human CYP3A4 assessed as CYP3A4-mediated half life at 22.7 uM; assay type: ADME; outline: as §2
Sequence of CYP3A4 (P08684 whole entry): as above

[14] = test system: Hepatocyte; test: Prodrug conversion in human cryopreserved hepatocytes assessed as 2'-deoxy-2'-spirooxetane uridine triphosphate level per million cells at 10 uM after 24 hrs by LC-MS/MS analysis; assay type: ADME, cell-based
Outline: (§3)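 Plated cryopreserved hepatocytes (study B) incubated with 10 µM unlabeled prodrug for 2, 8 or 24 h. Triphosphate measured in cell lysates and expressed as pmol/million hepatocytes. Quantification limit 2 ng/10^6 cells.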

[15] = test system: Hepatocyte; test: Prodrug conversion in mouse cryopreserved hepatocytes assessed as 2'-deoxy-2'-spirooxetane uridine triphosphate level per million cells at 10 uM after 8 hrs by LC-MS/MS analysis; assay type: ADME, cell-based; outline: as §3
[16] = Prodrug conversion in dog cryopreserved hepatocytes assessed as 2'-deoxy-2'-spirooxetane uridine triphosphate level per million cells at 10 uM after 24 hrs by LC-MS/MS analysis; assay type: ADME, cell-based, Canis lupus familiaris, Hepatocyte; outline: as §3
[17] = Prodrug conversion in dog cryopreserved hepatocytes assessed as 2'-deoxy-2'-spirooxetane uridine triphosphate level per million cells at 10 uM after 2 hrs by LC-MS/MS analysis; assay type: ADME, cell-based, Canis lupus familiaris, Hepatocyte; outline: as §3
[18] = test system: Hepatocyte; test: Prodrug conversion in rat cryopreserved hepatocytes assessed as 2'-deoxy-2'-spirooxetane uridine triphosphate level per million cells at 10 uM after 24 hrs by LC-MS/MS analysis; assay type: ADME, cell-based; outline: as §3
[19] = test system: Hepatocyte; test: Prodrug conversion in mouse cryopreserved hepatocytes assessed as 2'-deoxy-2'-spirooxetane uridine triphosphate level per million cells at 10 uM after 2 hrs by LC-MS/MS analysis; assay type: ADME, cell-based; outline: as §3
[20] = test system: Hepatocyte; test: Prodrug conversion in human cryopreserved hepatocytes assessed as 2'-deoxy-2'-spirooxetane uridine triphosphate level per million cells at 10 uM after 8 hrs by LC-MS/MS analysis; assay type: ADME, cell-based; outline: as §3
[21] = test system: Hepatocyte; test: Prodrug conversion in human cryopreserved hepatocytes assessed as 2'-deoxy-2'-spirooxetane uridine triphosphate level per million cells at 10 uM after 2 hrs by LC-MS/MS analysis; assay type: ADME, cell-based; outline: as §3
[22] = test system: Hepatocyte; test: Prodrug conversion in rat cryopreserved hepatocytes assessed as 2'-deoxy-2'-spirooxetane uridine triphosphate level per million cells at 10 uM after 2 hrs by LC-MS/MS analysis; assay type: ADME, cell-based; outline: as §3
[23] = Prodrug conversion in dog cryopreserved hepatocytes assessed as 2'-deoxy-2'-spirooxetane uridine triphosphate level per million cells at 10 uM after 8 hrs by LC-MS/MS analysis; assay type: ADME, cell-based, Canis lupus familiaris, Hepatocyte; outline: as §3
[24] = test system: Hepatocyte; test: Prodrug conversion in mouse cryopreserved hepatocytes assessed as 2'-deoxy-2'-spirooxetane uridine triphosphate level per million cells at 10 uM after 24 hrs by LC-MS/MS analysis; assay type: ADME, cell-based; outline: as §3
[25] = test system: Hepatocyte; test: Prodrug conversion in rat cryopreserved hepatocytes assessed as 2'-deoxy-2'-spirooxetane uridine triphosphate level per million cells at 10 uM after 8 hrs by LC-MS/MS analysis; assay type: ADME, cell-based; outline: as §3
[26] = test system: Hepatitis C virus; test: Antiviral activity against HCV genotype 3a infected in homozygous cDNA-uPA chimeric SCID mouse bearing humanized hepatocytes assessed as reduction in HCV RNA level in serum administered through oral gavage twice daily daily for 7 days by RT-PCR method; assay type: functional, organism-based; settings: Hepacivirus hominis, Hepatocyte
Outline: (§4)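 Male chimeric SCID cDNA-uPA+/+ mice with human hepatocyte liver (≥70% replacement by blood human albumin) and serum HCV RNA >1.0×10^6 copies/mL the week before dosing. Oral gavage for 7 days in 20% HP-β-CD, 50-200 mg/kg QD or BID. Serum sampled pre-dose on days 1, 2, 3, 5 and 7. Real-time PCR; mean change in log10 copies/mL, day 7 vs day 1 pre-dose.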

[27] = test system: Hepatitis C virus; test: Antiviral activity against HCV genotype 1a infected in homozygous cDNA-uPA chimeric SCID mouse bearing humanized hepatocytes assessed as change in HCV RNA level in serum at 100 mg/kg, po qd administered through gavage for 7 days by RT-PCR method; assay type: functional, Hepacivirus hominis, subtype 1a, Hepatocyte; outline: as §4
[28] = test system: Hepatitis C virus; test: Antiviral activity against HCV genotype 3a infected in homozygous cDNA-uPA chimeric SCID mouse bearing humanized hepatocytes assessed as change in HCV RNA level in serum at 100 mg/kg, po qd administered through gavage for 7 days by RT-PCR method; assay type: functional, Hepacivirus hominis, Hepatocyte; outline: as §4
[29] = test system: Hepatitis C virus; test: Antiviral activity against HCV genotype 3a infected in homozygous cDNA-uPA chimeric SCID mouse bearing humanized hepatocytes assessed as reduction in HCV RNA level in serum administered through oral gavage once daily for 7 days by RT-PCR method; assay type: functional, organism-based; settings: Hepacivirus hominis, Hepatocyte; outline: as §4
[30] = molecular target: RNA-directed RNA polymerase (Hepacivirus hominis, UniProt O39930); test: Inhibition of HCV RNA polymerase
Sequence of RNA-directed RNA polymerase (O39930 whole entry): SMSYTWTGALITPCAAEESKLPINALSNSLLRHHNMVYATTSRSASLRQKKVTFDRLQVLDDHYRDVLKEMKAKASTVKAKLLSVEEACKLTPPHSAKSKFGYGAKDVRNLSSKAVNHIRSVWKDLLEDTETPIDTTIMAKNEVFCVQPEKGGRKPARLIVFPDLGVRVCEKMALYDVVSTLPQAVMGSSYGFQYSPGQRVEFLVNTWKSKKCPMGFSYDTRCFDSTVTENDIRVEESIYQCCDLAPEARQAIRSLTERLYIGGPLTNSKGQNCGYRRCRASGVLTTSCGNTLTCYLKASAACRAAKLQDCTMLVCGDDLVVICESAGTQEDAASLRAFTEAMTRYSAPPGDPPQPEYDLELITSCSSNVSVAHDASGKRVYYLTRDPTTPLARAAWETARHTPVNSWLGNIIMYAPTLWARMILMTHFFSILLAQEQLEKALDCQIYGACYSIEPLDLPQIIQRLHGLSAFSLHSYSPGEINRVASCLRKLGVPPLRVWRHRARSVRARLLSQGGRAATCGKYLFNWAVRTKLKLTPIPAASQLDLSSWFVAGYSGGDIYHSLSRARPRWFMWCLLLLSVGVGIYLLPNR

Drug metabolism [1]: metabolite_detected
Drug metabolism [2]: metabolite_detected
Drug metabolism [3]: metabolite_detected
Drug metabolism [4]: metabolite_detected
Drug metabolism [5]: metabolite_detected
Compound: O=c1ccn([C@@H]2O[C@H](COP(=O)(O)O)[C@@H](O)[C@]23CCO3)c(=O)[nH]1

Drug metabolism [6]: metabolite_detected
Drug metabolism [7]: metabolite_detected
Drug metabolism [8]: metabolite_detected
Drug metabolism [9]: metabolite_detected
Compound: O=c1ccn([C@@H]2O[C@H](CO)[C@@H](O)[C@]23CCO3)c(=O)[nH]1

CL [11]: 0.1 µL/min
EC50 [12]: 300 nM
half-life at 22.7 µM [13]: 1.27 h
Compound: CCOc1nc(N)nc2c1ncn2[C@@H]1O[C@@H]2CO[P@](=O)(OC(C)C)O[C@H]2[C@@]1(C)F
CC50 at 72 h [10]: > 100000 nM

Drug metabolism [1]: metabolite_detected
Drug metabolism [6]: metabolite_detected
Drug metabolism [7]: metabolite_detected
Drug metabolism [8]: metabolite_detected
Drug metabolism [4]: metabolite_detected
Drug metabolism [9]: metabolite_detected
Compound: O=c1ccn([C@@H]2O[C@@H]3COP(=O)(O)O[C@H]3[C@]23CCO3)c(=O)[nH]1

Compound: CCCCOC(=O)[C@H](C)NP(=O)(OC[C@H]1O[C@@H](n2ccc(=O)[nH]c2=O)[C@@]2(CCO2)[C@@H]1O)Oc1ccccc1 (stereo partly drawn)
Drug metabolism [14]: 0.173 pmol
Drug metabolism [15]: 0.066 pmol
Drug metabolism [16]: 0.007 pmol
Drug metabolism [17]: 0.01 pmol
Drug metabolism [18]: 0.013 pmol
Drug metabolism [19]: 0.028 pmol
CC50 at 72 h [10]: > 100000 nM
Drug metabolism [20]: 0.257 pmol
Drug metabolism [21]: 0.044 pmol
Drug metabolism [22]: 0.025 pmol
Drug metabolism [23]: 0.021 pmol
Drug metabolism [24]: 0.023 pmol
Drug metabolism [25]: 0.058 pmol

Compound: CC(C)OC(=O)[C@H](C)N[P@](=O)(OC[C@H]1O[C@@H](n2ccc(=O)[nH]c2=O)[C@](C)(F)[C@@H]1O)Oc1ccccc1 [SOFOSBUVIR]
Activity [26]: Dose-dependent effect
Activity [27]: -2.14
Activity [28]: -0.97
Activity [29]: Dose-dependent effect

IC50 [30]: 1000 nM
Ki [30]: 130 nM
Compound: O=c1ccn([C@@H]2O[C@H](COP(=O)(O)OP(=O)(O)OP(=O)(O)O)[C@@H](O)[C@]23CCO3)c(=O)[nH]1
